From ChEMBL document CHEMBL1137663, “Evaluation of tigecycline penetration into colon wall tissue and epithelial lining fluid using a population pharmacokinetic model and Monte Carlo simulation” (Antimicrob Agents Chemother, 2007)

How the values were obtained:
[1] = Penetration ratio, ratio of AUC (0 to 24 hrs) for human epithelial lining fluid to AUC (0 to 24 hrs) for human serum at 25th AUC percentile curve; format: ADME, tissue-based
Procedure, shortened: (§1)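 Penetration was expressed as steady-state tissue (colon wall or ELF) AUC0-24 divided by serum AUC0-24. AUCs came from the population model, by direct simulation with the mean parameter vector and by Monte Carlo simulation using the parameter distribution.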

[2] = AUC (0 to 24 hrs) in human colon wall tissue at 50th AUC percentile curve; format: ADME, tissue-based; design: time < 24 hr
Procedure, shortened: (§2)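 Study 2: a single 100-mg i.v. dose was infused over about 30 min. Colon wall was collected about 4, 8, 12 or 24 h after the infusion started. Tissue (0.20-g aliquot) was homogenized with deuterated internal standard in acetonitrile, then assayed by LC-MS/MS. Data were comodeled with serum from all five studies in BigNPAG. Monte Carlo simulation gave steady-state AUC0-24 percentiles.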

[3] = Penetration ratio, ratio of AUC (0 to 24 hrs) for human epithelial lining fluid to AUC (0 to 24 hrs) for human serum at 50th AUC percentile curve; format: ADME, tissue-based; procedure, shortened: as §1
[4] = AUC (0 to 24 hrs) in human epithelial lining fluid at 25th AUC percentile curve; format: ADME, tissue-based; design: time < 24 hr
Procedure, shortened: (§3)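 Study 1: 100-mg i.v. loading dose, then 50 mg i.v. every 12 h through day 4 (seven 30-min infusions). Drug was measured in BAL fluid by LC-MS/MS. ELF concentration was derived by urea dilution, using BAL and serum urea drawn at bronchoscopy. Values were comodeled with serum data in a population model, and Monte Carlo simulation gave steady-state AUC0-24 percentiles.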

[5] = AUC (0 to 24 hrs) in human epithelial lining fluid at 95th AUC percentile curve; format: ADME, tissue-based; design: time < 24 hr; procedure, shortened: as §3
[6] = Penetration ratio, ratio of AUC (0 to 24 hrs) for human colon wall tissue to AUC (0 to 24 hrs) for human serum at 5th AUC percentile curve; format: ADME; procedure, shortened: as §1
[7] = Penetration ratio, ratio of AUC (0 to 24 hrs) for human epithelial lining fluid to AUC (0 to 24 hrs) for human serum at 5th AUC percentile curve; format: ADME, tissue-based; procedure, shortened: as §1
[8] = Volume of distribution in human serum; format: ADME, organism-based
Procedure, shortened: (§4)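 Serum, ELF and colon wall concentrations were fitted simultaneously in BigNPAG. One specific-volume term estimated all tissue compartment volumes. Individual Bayesian estimates were obtained with the population-of-one utility.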

[9] = AUC (0 to 24 hrs) in human colon wall tissue at 25th AUC percentile curve; format: ADME, tissue-based; design: time < 24 hr; procedure, shortened: as §2
[10] = AUC (0 to 24 hrs) in human epithelial lining fluid at 5th AUC percentile curve; format: ADME, tissue-based; design: time < 24 hr; procedure, shortened: as §3
[11] = AUC (0 to 24 hrs) in human serum at 95th AUC percentile curve; format: ADME, cell-free; design: time < 24 hr
Procedure, shortened: (§5)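 Serum came from five studies. Study 1: serial samples over 24 h after the last of seven i.v. doses. Study 2: samples after a single 100-mg infusion. Studies 3-5: patients on 100 mg then 50 mg q12h for 5-14 days, sampled predose, at end of infusion, and at 3 and 6 h. Assay was LC-MS/MS. Population modeling plus Monte Carlo simulation gave steady-state AUC0-24 percentiles.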

[12] = Protein binding in human serum; format: ADME, cell-free; conditions: read-out: PB (converted)
[13] = Penetration ratio, ratio of AUC (0 to 24 hrs) for human colon wall tissue to AUC (0 to 24 hrs) for human serum at 25th AUC percentile curve; format: ADME; procedure, shortened: as §1
[14] = Penetration ratio, ratio of AUC (0 to 24 hrs) for human colon wall tissue to AUC (0 to 24 hrs) for human serum at 50th AUC percentile curve; format: ADME; procedure, shortened: as §1
[15] = Volume of distribution in human lung; format: ADME, organism-based; procedure, shortened: as §4
[16] = AUC (0 to 24 hrs) in human epithelial lining fluid at 50th AUC percentile curve; format: ADME, tissue-based; design: time < 24 hr; procedure, shortened: as §3
[17] = AUC (0 to 24 hrs) in human colon wall tissue at 5th AUC percentile curve; format: ADME, tissue-based; design: time < 24 hr; procedure, shortened: as §2
[18] = AUC (0 to 24 hrs) in human serum at 50th AUC percentile curve; format: ADME, cell-free; design: time < 24 hr; procedure, shortened: as §5
[19] = AUC (0 to 24 hrs) in human epithelial lining fluid at 75th AUC percentile curve; format: ADME, tissue-based; design: time < 24 hr; procedure, shortened: as §3
[20] = Penetration ratio, ratio of AUC (0 to 24 hrs) for human colon wall tissue to AUC (0 to 24 hrs) for human serum at 75th AUC percentile curve; format: ADME; procedure, shortened: as §1
[21] = Penetration ratio, ratio of AUC (0 to 24 hrs) for human colon wall tissue to AUC (0 to 24 hrs) for human serum at 95th AUC percentile curve; format: ADME; procedure, shortened: as §1
[22] = AUC (0 to 24 hrs) in human serum at 75th AUC percentile curve; format: ADME, cell-free; design: time < 24 hr; procedure, shortened: as §5
[23] = Penetration ratio, ratio of AUC (0 to 24 hrs) for human epithelial lining fluid to AUC (0 to 24 hrs) for human serum at 75th AUC percentile curve; format: ADME, tissue-based; procedure, shortened: as §1
[24] = AUC (0 to 24 hrs) in human colon wall tissue at 95th AUC percentile curve; format: ADME, tissue-based; design: time < 24 hr; procedure, shortened: as §2
[25] = Penetration ratio, ratio of AUC (0 to 24 hrs) for human epithelial lining fluid to AUC (0 to 24 hrs) for human serum at 95th AUC percentile curve; format: ADME, tissue-based; procedure, shortened: as §1
[26] = Volume of distribution in human colon wall tissue; format: ADME, organism-based; procedure, shortened: as §4
[27] = AUC (0 to 24 hrs) in human serum at 25th AUC percentile curve; format: ADME, cell-free; design: time < 24 hr; procedure, shortened: as §5
[28] = AUC (0 to 24 hrs) in human colon wall tissue at 75th AUC percentile curve; format: ADME, tissue-based; design: time < 24 hr; procedure, shortened: as §2
[29] = AUC (0 to 24 hrs) in human serum at 5th AUC percentile curve; format: ADME, cell-free; design: time < 24 hr; procedure, shortened: as §5
[30] = Clearance in human serum; format: ADME, organism-based; procedure, shortened: as §4

CN(C)c1cc(NC(=O)CNC(C)(C)C)c(O)c2c1C[C@H]1C[C@H]3[C@H](N(C)C)C(O)=C(C(N)=O)C(=O)[C@@]3(O)C(O)=C1C2=O [TIGECYCLINE]
Kp [1]: 0.823
AUC(0-t) at 24 h [2]: 15.6 µg·h/mL
Kp [3]: 1.15
AUC(0-t) at 24 h [4]: 5.19 µg·h/mL
AUC(0-t) at 24 h [5]: 32.4 µg·h/mL
Kp [6]: 0.16
Kp [7]: 0.561
Vd [8]: 30.9 L
AUC(0-t) at 24 h [9]: 6.44 µg·h/mL
AUC(0-t) at 24 h [10]: 4.3 µg·h/mL
AUC(0-t) at 24 h [11]: 18.5 µg·h/mL
fraction unbound [12]: 0.29
Kp [13]: 0.683
Kp [14]: 1.73
Vd [15]: 35.2 L
AUC(0-t) at 24 h [16]: 9.03 µg·h/mL
AUC(0-t) at 24 h [17]: 1.65 µg·h/mL
AUC(0-t) at 24 h [18]: 6.16 µg·h/mL
AUC(0-t) at 24 h [19]: 22.3 µg·h/mL
Kp [20]: 3.91
Kp [21]: 199
AUC(0-t) at 24 h [22]: 8.72 µg·h/mL
Kp [23]: 2.45
AUC(0-t) at 24 h [24]: 3370 µg·h/mL
Kp [25]: 5.23
Vd [26]: 50.5 L
AUC(0-t) at 24 h [27]: 5.09 µg·h/mL
AUC(0-t) at 24 h [28]: 30.4 µg·h/mL
AUC(0-t) at 24 h [29]: 4.84 µg·h/mL
clearance [30]: 243 mL/min
